Hits are enriched below; roughly 1.4% of the tested compounds scored in any of these assays.
Efflux pump mplx: antifungal efflux pump inhibition, Nile Red retention. S. cerevisiae Candida pump triplex. inhibition, % at 10 µM. AID 485275. 330,000 tested, 0.44% active;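 active = plate passing quality check with inhibition over a set limit, or well fluorescence over plate mean plus 4 SD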;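 also: Nile Red retained in pooled yeast measured as flow cytometry median fluorescence; 0% = buffer negative control and 100% = Enniatin B positive control; higher means more Nile Red kept so more efflux inhibition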
Yeast superoxide: lowers age-related superoxide in aged yeast cells. S. cerevisiae aged cells, superoxide DHE fluorescence; active compounds read low. superoxide response (% of plate mean), % at 10 µM. 330,000 tested, 0.18% active. AID 2690;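 active = superoxide response under a set limit, about three screen SD below normal, cut at about 65% in these data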;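 also: yeast aged for seven days with compound at 30 °C before DHE staining; 100% = average MFI of all compound-treated wells on the plate with controls excluded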
IDE act: boosts human insulin-degrading enzyme activity in HEK cells | P14735 | FAbeta-B cleavage, fluorescence polarization; 0% vehicle, 100% cell-free pure enzyme wells | activation, % at 5.96 µM | 340,000 tested, 0.073% active | AID 493087;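 active = activation above the mean of all tested compounds plus 3 SD, set per screening campaign, cut at about 17% in these data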
TbMetRS inhib: blocks T. brucei methionyl-tRNA synthetase activity. purified T. brucei MetRS, ATP depletion, Kinase-Glo luminescence. inhibition, % at 11.9 µM. 360,000 tested, 0.4% active. AID 624268;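 active = inhibition above a per-plate cutoff of the control wells' mean inhibition plus 3 SD, cut at about 5.5% in these data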;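 also: 0% = DMSO wells median and 100% = median of wells with control inhibitor compound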
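assay system = parasite MetRS enzyme | timing = 15 min preincubation, 2 h reaction, all 25 °C | evaluation = percent inhibition relative to median high and low control wells | medium = HEPES buffer containing pyrophosphatase, BSA, spermine, DTT | compound = single dose, 11.9 µM final nominal, 0.9% final DMSO | detection = Kinase-Glo luminescence, ATP depletion format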
HDAC3 inhib: blocks human histone deacetylase 3. inhibition, % at 8.3 µM. AID 2718. 320,000 tested, 0.15% active. recombinant HDAC3, fluorogenic peptide/trypsin coupled, fluorescence; in the data active = inhibition above about 26%, passing the limit was not always enough; inconclusive = no clear call, values can overlap the other calls
IDE inh: inhibitors of human insulin-degrading enzyme in cells; AID 434962; P14735; HEK cells, FAbetaB cleavage, fluorescence polarization; inhibition, % at 5.59 µM; 320,000 tested, 0.41% active;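 active = percent inhibition above the average of all tested compounds plus 3 SD, set per screening campaign, cut at about 16% in these data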;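 also: IDE supplied by intact live HEK cells; FP after avidin binding of uncleaved biotin substrate so inhibition keeps polarization high; 0% = DMSO wells and 100% = 60 µM reference IDE inhibitor Ii1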
Yeast cmpd fluor: flagged as fluorescent in efflux inhibitor counter-screen; shares compounds with Efflux pump mplx; fluorescence ratio to DMSO, % at 10 µM; S. cerevisiae AD/pABC3, compound fluorescence, flow cytometry; 1,700 tested, 4% active;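 active = fluorescence ratio to DMSO above its plate's cutoff, the plate mean ratio plus 5 SD, cut at about 210% in these data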;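 also: unstained yeast with no Nile Red so the signal is compound autofluorescence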
CaMdr1 efflux inh: blocks the Candida albicans Mdr1 efflux pump in yeast | 1,700 tested, 1% active | shares compounds with Efflux pump mplx | inhibition, % at 10 µM | S. cerevisiae AD/CaMDR1, Nile Red efflux, flow cytometry; in the data active = inhibition above about 26%;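 also: 0% = DMSO vehicle and 100% = reference inhibitor; higher means more Nile Red retained so more efflux inhibition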
Cdr2 pump inh: blocks the Candida albicans Cdr2 efflux pump in yeast; S. cerevisiae AD/CaCDR2, Nile Red retention, flow cytometry; Nile Red retention ratio vs DMSO, % at 10 µM; shares compounds with Efflux pump mplx; 1,700 tested, 4% active; in the data active = Nile Red retention ratio vs DMSO above about 190%;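 also: higher ratio means more blocking of Cdr2 efflux of the dye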
Cdr1 pump inh: inhibitors of Candida albicans Cdr1 efflux pump; shares compounds with Efflux pump mplx; S. cerevisiae AD/CaCDR1, Nile Red efflux, flow cytometry; 1,700 tested, 1% active; AID 588522; inhibition, % at 10 µM;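 active = inhibition above the screen-wide mean plus twice its standard deviation, cut at about 32% in these data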
Active calls of the source: *; ? = inconclusive; . = no result shown; + = active, no number.

SMILES | Efflux pump mplx | Yeast superoxide | IDE act | TbMetRS inhib | HDAC3 inhib | IDE inh | Yeast cmpd fluor | CaMdr1 efflux inh | Cdr2 pump inh | Cdr1 pump inh
Cc1ccc(-c2cc(C(=O)Nc3ccc(S(=O)(=O)Nc4ncccn4)cc3)c3ccccc3n2)cc1 | 8.2* | 86 | -4 | 0 | -6 | 2 | 101 | 0 | 83 | 0
COc1ccc(NC(=O)CSc2nnc(Cc3cccn3C)n2-c2ccc(F)cc2)cc1 | 0 | 105 | -1 | 0 | 2 | -1 | . | . | . | .
S=C1NC[C@H](CC2CCCCC2)N1CCc1cccc2ccccc12 | 0 | 105 | -1 | 0 | 3 | -9 | . | . | . | .
CCCc1nnc2c(N(C)S(=O)(=O)c3ccc(C)cc3)nc3ccccc3n12 | 0 | 70 | 4 | 0 | 1 | -2 | . | . | . | .
CCSc1cc(N2CCCC2)nc(-c2ccc(F)cc2)n1 | 0 | 103 | 4 | -2 | 3 | -1 | 91 | 0 | 87 | 0
Cc1c(NC(=O)c2ncn[nH]2)cccc1-c1nc2ccccc2s1 | 6.2* | 106 | 5 | 0 | 2 | 2 | 101 | 0 | 98 | 0
CCOCCCNc1nc2c(C)cccn2c(=O)c1/C=C1\SC(=S)N(CC(C)C)C1=O | 0 | 113 | -1 | -1 | -6 | 5 | . | . | . | .
CC1(C)CC2(CC(c3ccc(F)cc3)c3ccc(O)cc3O2)NC(=S)N1 (stereo unspecified) | 0 | 103 | 5 | -1 | 5 | 3 | . | . | . | .
N#Cc1ccccc1S(=O)(=O)N1CCN(c2cnccn2)CC1 | 0 | 98 | 5 | -1 | -3 | 1 | . | . | . | .
CCOc1ccccc1OCC(=O)Nc1nnc(COC)s1 | 0 | 84 | 5 | -1 | -2 | -3 | 104 | 0 | 96 | 0
COc1ccc(N2C(=O)CC(NNC(=O)c3ccco3)C2=O)cc1 (stereo unspecified) | 2.1* | 120 | 6 | 0 | -2 | 9 | 105 | 0 | 110 | 0
Cn1cnnc1SCC(=O)Nc1cc(S(=O)(=O)N2CCCCC2)ccc1Cl | 0 | 81 | 1 | -1 | -14 | 3 | . | . | . | .
Cc1ccccc1CNC(=O)C1CCC(=O)N(C2CCCCCC2)C1 (stereo unspecified) | 0 | 100 | 0 | 0 | . | 2 | . | . | . | .
CN1CCN(c2ccccc2NC(=O)c2ccc(-c3ccc(Cl)c(Cl)c3)o2)CC1 | 8.1* | 115 | 2 | 0 | 1 | -2 | 85 | 0 | 102 | 0
CCOc1ccc(NC(=O)CSc2nnc(Cc3cccn3C)n2-c2ccc(F)cc2)cc1 | 0 | 96 | 0 | 0 | 2 | -1 | 95 | 0 | 110 | 0
CN(C)c1ccc(/C=N/NC(=O)c2nnn(-c3nonc3N)c2COc2ccc(F)cc2)cc1 | 0 | 105 | -3 | 0 | 4 | -4 | 91 | 0 | 114 | 0
CCC(Sc1nc2ccccc2[nH]1)C(=O)Nc1ccc(NC(C)=O)cc1 (stereo unspecified) | 0.7* | 116 | 1 | 1 | -2 | 8 | 103 | 0 | 91 | 0
O=C(Nc1ccc(F)cc1)C(c1ccncc1)N1CCN(c2cccc(C(F)(F)F)n2)CC1 (stereo unspecified) | . | . | . | 0 | . | . | . | . | . | .
Cn1nnc(C(O)CNCc2cccs2)n1 (stereo unspecified) | 0 | 102 | -1 | -1 | 5 | 3 | . | . | . | .
Cc1ccc(NC(=S)N(Cc2cccs2)Cc2cc3cccc(C)c3[nH]c2=O)cc1 | 8.9* | 116 | 9 | 0 | 3 | 3 | 103 | 0 | 96 | 0
O=C(Nc1ccccc1C(=O)O)c1ccc(NC(=O)c2ccc(Br)o2)cc1 | 0 | 123 | -5 | 0 | 7 | 10 | 103 | 0 | 93 | 0
c1ccc2c(c1)[nH]c1c(N3CCN(C4CCCCC4)CC3)ncnc12 | 0 | 104 | -19 | 2 | -37 | 13 | . | . | . | .
CCCCCCCCCCOC(=O)Cn1c(COc2cccc(C)c2)[n+](C)c2ccccc21 | 1.0* | 112 | 16 | -1 | ? | -10 | 110 | 0 | 120 | 0
Cc1ccc(CNC(=O)CCc2c(C)nn(-c3ccc(N4CCOCC4)nn3)c2C)cc1 | 2.0* | 114 | -6 | 0 | 4 | 6 | 100 | 0 | 112 | 0
CC1CCN(C(=O)c2ccc(NS(C)(=O)=O)cc2)CC1 | 0.6* | 114 | -5 | 0 | -4 | 4 | 99 | 0 | 107 | 0
SMILES | Efflux pump mplx | Yeast superoxide | IDE act | TbMetRS inhib | HDAC3 inhib | IDE inh | Yeast cmpd fluor | CaMdr1 efflux inh | Cdr2 pump inh | Cdr1 pump inh
O=C(NCc1cccc(C(F)(F)F)c1)c1cc(Cl)cc(Cl)c1 | 0 | 75 | -3 | 0 | -2 | 8 | . | . | . | .
Fc1ccc(CSc2nc3ncc(Br)cc3[nH]2)cc1 | 0 | 109 | 6 | 3 | 0 | 4 | . | . | . | .
Cc1ccc2nc(/C(C#N)=C\c3ccc([N+](=O)[O-])o3)[nH]c2c1 | 18* | 153 | -5 | 1 | -3 | 11 | + | 8 | + | 0
C=CCN(C(=O)CSc1nnnn1C)c1nc(-c2ccccc2)cs1 | . | . | -12 | 0 | . | . | . | . | . | .
Cc1cc(C2CC(=O)Nc3ccccc3S2)c(C)s1 (stereo unspecified) | 0 | 106 | 4 | -1 | -1 | 2 | 97 | 0 | 106 | 0
CCN(CC(=O)Nc1cccc(F)c1)CC(=O)Nc1ccc2c(c1)OCCO2 | . | . | . | 0 | . | . | . | . | . | .
CCOC(=O)CC(=O)CSc1nc2sc(C)cc2c(=O)n1Cc1ccco1 | 0 | 96 | -1 | 0 | 6 | 7 | . | . | . | .
O=C(c1cc2c(s1)CCCC2)N1CCN(S(=O)(=O)c2ccccc2C(F)(F)F)CC1 | 6.7* | 98 | 1 | 0 | 5 | 1 | 108 | 0 | 106 | 0
C=CCn1c(Cc2ccccc2)nc2c(cnn2-c2ccccc2)c1=O | 0 | 103 | 0 | 0 | 2 | 4 | . | . | . | .
COc1ccccc1NC(=O)COC(=O)C1C2CC3OC(=O)C1C3C2 (stereo unspecified) | 0 | 96 | 1 | -1 | -9 | -3 | . | . | . | .
COc1ccc(C(=O)CC(=O)C(=O)Nc2ccc(Cl)cc2)cc1 | 1.4* | 96 | 3 | -1 | -2 | 0 | 82 | 0 | 172 | 1

Screening results from PubChem BioAssay.
